Series [1] can be described thus: Antioxidant activity assessed as DPPH free radical scavenging activity after 30 mins by spectrophotometry. Type of series: physicochemical. In a few lines: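 DPPH radical (final 400 µM, in ethanol) mixed with test compound at 25–400 µM at room temperature; absorbance at 517 nm recorded at intervals over 90 min; % reducing capacity taken at 30 min, IC50 from this; means ± sem of at least two independent experiments.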

Series [2] in a line: Effect on PARP protein level in mouse C2 cells at 2.5 uM incubated for 30 mins by SDS-PAGE and immunoblotting method. The class given is cell-based. The conditions noted are these: c2, 0.5 h.
The subject of series [3] is C2. The series is described as follows: Inhibition of curcumin-induced apoptosis in mouse C2 cells assessed as reduction in PARP cleavage at 2.5 uM pre-incubated for 30 mins before curcumin exposure for 4 hrs by SDS-PAGE and immunoblotting method. The class given is functional, cell-based. A digest of the protocol: (§1)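 C2 cells pre-incubated 30 min with compound, then 50 µM curcumin for 4 h; buffer G lysates (30 µg) immunoblotted with antibody detecting full-length PARP and the 89 kDa fragment, actin loading control; densitometry, means ± sem of ≥3 experiments, one-way ANOVA with Bonferroni.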
In general terms: Immunoblotting shows a protein as a band on a membrane.

Series [4] in a line: Cytotoxic activity against mouse C2 cells assessed as cell viability at 30 uM after 24 hrs by MTT assay (reference value: 100%). Type of series: cell-based. As to conditions: read-out: Activity. A digest of the protocol:
(§2)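 Serum-deprived C2 myoblasts (≥3 h, 70% confluence) incubated with compound alone (DMSO vehicle) for 24 h; MTT read at 540 nm after lysis in 0.1 M HCl/isopropanol, expressed as % of untreated control; means ± sem of ≥3 independent experiments.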

Series [5] concerns C2. The series is described as follows: Inhibition of curcumin-induced apoptosis in mouse C2 cells assessed as reduction in PARP cleavage at 30 uM pre-incubated for 30 mins before curcumin exposure for 4 hrs by SDS-PAGE and immunoblotting method. Type of series: functional, cell-based. In a few lines:
as §1

A short description of series [6]: Cytoprotective activity against H2O2-induced cytotoxicity in mouse C2 cells assessed as cell viability at 30 uM after 24 hrs by MTT assay (reference value: 83.1 +/- 3.5%). The class given is functional. As to conditions: C2, 24 h, read-out: Activity. (Formazan colour is commonly taken as a measure of viable cells.)
Series [7] has as its system C2. Kind of series: Inhibition of curcumin-induced JNK in mouse C2 cells assessed as reduction in c-Jun phosphorylation at 30 uM pre-incubated for 30 mins before curcumin exposure for 4 hrs by Western blotting method. Type of series: cell-based. In a few lines: (§3)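 After 30 min pre-incubation with compound and 4 h 50 µM curcumin, nuclear extracts prepared by subcellular fractionation (25 µg) immunoblotted for phospho-c-Jun, with total c-Jun as loading control; densitometry, means ± sem of ≥3 experiments, one-way ANOVA/Bonferroni.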

The test system of series [8] is C2. The series is described as follows: Inhibition of curcumin-induced ERK phosphorylation in mouse C2 cells at 30 uM pre-incubated for 30 mins before curcumin exposure for 15 mins by SDS-PAGE and immunoblotting method. The class given is cell-based. In a few lines: (§4)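 Cells pre-treated 30 min with compound, then 50 µM curcumin for 15 min; whole-cell extracts (buffer G, 30 µg) immunoblotted for phospho-ERKs, actin loading control, ECL and densitometry; means ± sem of ≥3 experiments, one-way ANOVA/Bonferroni.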

In series [9] the test system is C2. Kind of series: Inhibition of H2O2-induced ERK phosphorylation in mouse C2 cells at 30 uM pre-incubated for 30 mins before H2O2 exposure for 15 mins by SDS-PAGE and immunoblotting method. The class given is cell-based. A digest of the protocol: (§5)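 C2 myoblasts pre-incubated 30 min with compound, then 1 mM H2O2 for 15 min. Lysates in buffer G (30 µg) run on SDS–PAGE and immunoblotted for phospho-ERKs or phospho-JNKs, actin as loading control; ECL, densitometry; means ± sem, ≥3 experiments; one-way ANOVA with Bonferroni post-test.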

The nature of series [10]: Effect on PARP protein level in mouse C2 cells at 30 uM incubated for 30 mins by SDS-PAGE and immunoblotting method. Type of series: cell-based. As to conditions: c2, 0.5 h.
A short description of series [11]: Cytoprotective activity against H2O2-induced cytotoxicity in mouse C2 cells assessed as cell viability at 50 uM after 24 hrs by MTT assay (reference value: 83.1 +/- 3.5%). Type of series: functional. As to conditions: C2, 24 h, read-out: Activity.
Series [12] in a line: Cytoprotective activity against H2O2-induced cytotoxicity in mouse C2 cells assessed as cell viability at 1 uM after 24 hrs by MTT assay (reference value: 83.1 +/- 3.5%). The class given is functional. As to conditions: C2, 24 h, read-out: Activity.
Series [13] in a line: Cytoprotective activity against curcumin-induced cytotoxicity in mouse C2 cells assessed as cell viability at 30 uM after 24 hrs by MTT assay (reference value: 83.8 +/- 0.4%). As to conditions: C2, 24 h, read-out: Activity. The class given is functional.
The nature of series [14]: Cytoprotective activity against H2O2-induced cytotoxicity in mouse C2 cells assessed as cell viability at 15 uM after 24 hrs by MTT assay (reference value: 83.1 +/- 3.5%). Type of series: functional. The conditions noted are these: C2, 24 h, read-out: Activity.
The test system of series [15] is C2. Kind of series: Inhibition of curcumin-induced JNK phosphorylation in mouse C2 cells at 30 uM pre-incubated for 30 mins before curcumin exposure for 2 hrs by SDS-PAGE and immunoblotting method.
The test system of series [16] is C2. The series is described as follows: Inhibition of H2O2-induced JNK phosphorylation in mouse C2 cells at 30 uM pre-incubated for 30 mins before H2O2 exposure for 15 mins by SDS-PAGE and immunoblotting method. The class given is cell-based. In a few lines: as §5
The test system of series [17] is C2. The series is described as follows: Inhibition of curcumin-induced JNK phosphorylation in mouse C2 cells at 15 uM pre-incubated for 30 mins before curcumin exposure for 2 hrs by SDS-PAGE and immunoblotting method.
A short description of series [18]: Cytoprotective activity against curcumin-induced cytotoxicity in mouse C2 cells assessed as cell viability at 15 uM after 24 hrs by MTT assay (reference value: 83.8 +/- 0.4%). As to conditions: C2, 24 h, read-out: Activity. The class given is functional.
Series [19] can be described thus: Cytotoxic activity against mouse C2 cells assessed as cell viability at 15 uM after 24 hrs by MTT assay (reference value: 100%). The class given is cell-based. The conditions noted are these: read-out: Activity. A digest of the protocol:
as §2

Series [20] has as its system C2. Kind of series: Inhibition of curcumin-induced JNK in mouse C2 cells assessed as reduction in c-Jun phosphorylation at 15 uM pre-incubated for 30 mins before curcumin exposure for 4 hrs by Western blotting method. The class given is cell-based. In a few lines: as §3
For series [21], the system named is C2. Kind of series: Inhibition of curcumin-induced ERK phosphorylation in mouse C2 cells at 15 uM pre-incubated for 30 mins before curcumin exposure for 15 mins by SDS-PAGE and immunoblotting method. The class given is cell-based. In a few lines: as §4
Series [22] concerns C2. The series is described as follows: Inhibition of H2O2-induced ERK phosphorylation in mouse C2 cells at 15 uM pre-incubated for 30 mins before H2O2 exposure for 15 mins by SDS-PAGE and immunoblotting method. The class given is cell-based. A digest of the protocol:
as §5

For series [23], the system named is C2. The series is described as follows: Inhibition of H2O2-induced JNK phosphorylation in mouse C2 cells at 15 uM pre-incubated for 30 mins before H2O2 exposure for 15 mins by SDS-PAGE and immunoblotting method. Type of series: cell-based. In a few lines: as §5
A short description of series [24]: Cytotoxic activity against mouse C2 cells assessed as cell viability at 50 uM after 24 hrs by MTT assay (reference value: 100%). The class given is cell-based. As to conditions: read-out: Activity. In a few lines:
as §2

The nature of series [25]: Effect on PARP protein level in mouse C2 cells at 15 uM incubated for 30 mins by SDS-PAGE and immunoblotting method. Type of series: cell-based. The conditions noted are these: c2, 0.5 h.
The test system of series [26] is C2. Kind of series: Inhibition of curcumin-induced apoptosis in mouse C2 cells assessed as reduction in PARP cleavage at 15 uM pre-incubated for 30 mins before curcumin exposure for 4 hrs by SDS-PAGE and immunoblotting method. Type of series: functional, cell-based. In a few lines:
as §1

pIC50: −log10 of the molar value. Calls of active or inactive are those of the source. No cut-off for these calls is given here.

We go through six molecules from ChEMBL document CHEMBL3392958, “Evaluation of two novel antioxidants with differential effects on curcumin-induced apoptosis in C2 skeletal myoblasts; involvement of JNKs” (Bioorg Med Chem, 2015).

`Oc1ccc(/C=C/c2cc(O)cc(O)c2)cc1` [RESVERATROL]: the pIC50 in series [1] is 4.02.

For the molecule `N#C/C(=C1/Nc2ccccc2S1)c1ccnc(NCCc2cccnc2)n1`, the Activity result in series [2] is “Non-toxic”. The inhibition entry with C2 [3] was “Active”.

Consider `CN1CC(O)(c2ccc(-c3ccccc3)cc2)Sc2ccccc21` (centres undefined), for which the viability at 24 h, 30 µM in [4] was 99.5%. For the same molecule, in the series on C2 [5], the inhibition entry was “Active”. The viability at 30 µM in [6] and in series [13] was 99.1% in each case. In addition, the inhibition is 40% in the series on C2 [7]; 53% with C2 [8]; 55% in the series with C2 [9]; 50% with C2 [15]; 81% in the series with C2 [16]. Moreover, in series [1], the pIC50 is 3.57. Moreover, the Activity entry in [10] is “Non-toxic”. In addition, in series [11], the viability at 50 µM was 97.6%. The viability at 1 µM in series [12] turned out to be 81.6%. In addition, in series [14], the viability at 15 µM amounted to 87.1%.

For `COc1ccc2[nH]cc(CCNC(C)=O)c2c1` [MELATONIN], the inhibition came to 50% in the series with C2 [17], 57% in the series with C2 [20] and 53% with C2 [21]. The viability at 15 µM was found to be 98.5% in series [18] and 92.5% in [14]. Besides, in series [19], the viability at 24 h, 15 µM worked out at 96.9%.

With `COc1cc(/C=C/C(=O)CC(=O)/C=C/c2ccc(O)c(OC)c2)ccc1O` [CURCUMIN], the viability at 30 µM in series [6] is 93.1%. For the same molecule, the inhibition with C2 [22] came to 55%; with C2 [23], 81%. In series [11], the viability at 50 µM worked out at 53.6%. For the same molecule, the viability at 24 h, 50 µM in series [24] was 83.8%. The viability at 1 µM in series [12] is 85.5%. Further, the viability at 15 µM in [14] worked out at 90.2%.

For the molecule `CN1CC(O)(c2ccc(-c3ccccc3)cc2)Oc2ccccc21` (centres undefined), the inhibition result in the series with C2 [17], with C2 [20] and in the series on C2 [26] was “inactive” throughout. For the same molecule, the viability at 15 µM in [18] worked out at 53.6%; in [14] it was 97.1%. The viability at 30 µM in [6] was found to be 76.2%. Besides, the inhibition was 55% in the series on C2 [22], 81% in the series with C2 [23] and 79% in the series on C2 [21]. The viability at 24 h, 15 µM in [19] was found to be 98.1%. Moreover, the pIC50 in series [1] is 3.92. Also, the viability at 50 µM in [11] stood at 71.6%. Also, in [12], the viability at 1 µM was 84.6%. In addition, in series [25], the Activity entry is reported as “Non-toxic”.

As a reminder, the pIC50 is the IC50 on a negative log10 scale, so that one unit is a factor of ten. The inhibition is the share of the control response that was lost under treatment.
